Laboratory results: ChEMBL document CHEMBL1811801, “Structural modifications of quinolone-3-carboxylic acids with anti-HIV activity” (Bioorg Med Chem, 2011)

Experiments:
[1] = Cytotoxicity against human C8166 cells by MTT assay; format: cell-based
Outline: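 Uninfected C8166 cells exposed to compound; viability read by MTT assay. CC50 is the concentration lowering normal uninfected cell viability by 50%. Values are means of at least two separate experiments.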

[2] = test system: Human immunodeficiency virus 1; assay: Antiviral activity against HIV1 LAI 3B infected in human C8166 cells assessed as protection against virus-induced cytopathic effect by MTT assay; format: functional, organism-based; conditions: Human immunodeficiency virus 1, LAI 3B
Outline: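 C8166 cells infected with wild-type HIV-1 (LAI strain IIIB); protection from viral cytopathogenicity read by MTT assay. EC50 is the concentration protecting cells against virus-induced cytopathogenicity by 50%. Values are means of at least two separate experiments.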

[3] = Selectivity index, ratio of CC50 for human C8166 cells to EC50 for HIV1 LAI 3B; format: toxicity, cell-based; conditions: read-out: Ratio CC50/EC50

Row | Structure (SMILES) | CC50 [1] [µM] | EC50 [2] [µM] | selectivity ratio [3]
1 | COc1cc2c(cc1Cc1cccc(Cl)c1F)c(=O)c(C(=O)O)cn2[C@H](CO)C(C)C [ELVITEGRAVIR] | 17.2 | 0.00021 | 81900
2 | CCC(C)n1cc(C(=O)O)c(=O)c2c(O)c(Cc3cccc(Cl)c3F)ccc21 (stereo unspecified) | 30.7 | 1.83 | 16.8
3 | O=C(O)c1cn(C2CCCC2)c2ccc(Cc3cccc(Cl)c3F)c(O)c2c1=O | 12.4 | 3.87 | 3.21
4 | CCCCCn1cc(C(=O)O)c(=O)c2c(O)c(Cc3cccc(Cl)c3F)ccc21 | 39.9 | 23.5 | 1.7
5 | CC(C)(C)n1cc(C(=O)O)c(=O)c2c(O)c(Cc3cccc(Cl)c3F)ccc21 | 400 | 4.53 | 88.3
6 | CCCCn1cc(C(=O)O)c(=O)c2c(O)c(Cc3cccc(Cl)c3F)ccc21 | 19.9 | 8.09 | 2.47
7 | CC(C)Cn1cc(C(=O)O)c(=O)c2c(O)c(Cc3cccc(Cl)c3F)ccc21 | 19.5 | 3.47 | 5.63
8 | CCCn1cc(C(=O)O)c(=O)c2c(O)c(Cc3cccc(Cl)c3F)ccc21 | 24.2 | 2.79 | 8.66
9 | O=C(O)c1cn(C2CCCCC2)c2ccc(Cc3cccc(Cl)c3F)c(O)c2c1=O | 17.4 | 2.81 | 6.18
10 | CC(C)n1cc(C(=O)O)c(=O)c2c(O)c(Cc3cccc(Cl)c3F)ccc21 | 26.5 | 4.44 | 5.97
11 | O=C(O)c1cn(C2CC2)c2ccc(Cc3cccc(Cl)c3F)c(O)c2c1=O | 39.1 | 2.01 | 19.5
12 | CC(C)[C@@H](CO)n1cc(C(=O)O)c(=O)c2c(O)c(Cc3cccc(Cl)c3F)ccc21 | 125 | 0.13 | 962
